Published values collected from several papers.
Compare with care: the assays were run in different laboratories.
Target: Mitogen-activated protein kinase kinase kinase 2 (MAP3K2, Homo sapiens, UniProt Q9Y2U5)
Sequence (Q9Y2U5 1-619, as in one of the studies): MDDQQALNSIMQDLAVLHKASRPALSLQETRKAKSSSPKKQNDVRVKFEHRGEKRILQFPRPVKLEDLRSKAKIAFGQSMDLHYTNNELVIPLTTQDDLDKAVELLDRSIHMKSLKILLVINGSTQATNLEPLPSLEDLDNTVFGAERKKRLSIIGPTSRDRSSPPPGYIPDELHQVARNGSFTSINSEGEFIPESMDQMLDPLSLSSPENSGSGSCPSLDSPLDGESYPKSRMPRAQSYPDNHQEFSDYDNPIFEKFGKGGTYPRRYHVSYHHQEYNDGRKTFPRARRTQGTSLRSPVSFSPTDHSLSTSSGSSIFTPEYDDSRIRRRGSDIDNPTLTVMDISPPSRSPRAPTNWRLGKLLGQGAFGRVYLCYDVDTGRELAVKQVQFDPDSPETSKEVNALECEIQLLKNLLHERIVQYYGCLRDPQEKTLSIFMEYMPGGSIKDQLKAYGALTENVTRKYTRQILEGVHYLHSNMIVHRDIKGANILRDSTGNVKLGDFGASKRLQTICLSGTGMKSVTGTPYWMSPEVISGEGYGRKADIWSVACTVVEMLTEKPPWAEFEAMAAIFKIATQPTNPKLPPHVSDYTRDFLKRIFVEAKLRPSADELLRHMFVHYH

Nc1ncnc2occ(-c3ccc(NC(=O)Nc4cc(C(F)(F)F)ccc4F)cc3)c12
remaining signal (cell-free assay; inhibitor; 20 µM): 1.4%

CN1CC(Oc2cnc(C#N)cc2-c2ccn3nc(NC(=O)C4CC4)cc3c2)C1
inhibition (enzyme activity; inhibitor; 1 µM): 0%

CN(C)C(=O)Cn1cc(-c2nc([C@@](C)(c3ccc(-c4cnc(N)nc4)cc3)C3CC3)no2)cn1
remaining binding (cell-free assay; competition with immobilised ligand; 1 µM): 94%

CC(C)(O)[C@H]1CC[C@H](Nc2ccc3ncc(-c4cccc(C(F)(F)F)c4)n3n2)CC1
remaining activity (enzyme activity; inhibitor; 1 µM): 95.8%

Cc1nc(C2CCN(C(=O)c3ccc(OC(F)(F)F)cc3N)CC2)c2ncc(N3CCN(C)CC3)cc2n1
remaining binding (cell-free assay; competition with immobilised ligand; 1 µM): 100%

CCN1CCN(Cc2ccc(NC(=O)c3ccc(C)c(Oc4ccnc5[nH]ccc45)c3)cc2C(F)(F)F)CC1
inhibition (target engagement in cells; inhibitor; chemoproteomics; Huh-7; 1 µM): -39%

O=C1Nc2ccc(Cl)cc2C1=Cc1cc(Cl)c(O)c(Cl)c1
remaining signal (cell-free assay; 0.5 µM): 95.7%

O=C(Nc1cnn(-c2csc(C(=O)NC3COC3)c2)c1)Nc1c(F)cccc1Cl
remaining activity (enzyme activity; inhibitor; 5 µM): 80.1%

Cc1cc(NC(=O)c2cccc3cc(-c4cccc5[nH]nc(N)c45)ccc23)ccc1F
activity vs control (enzyme activity; inhibitor; 0.1 µM): 100%

CCOc1cc(-c2nncn2C)ccc1Nc1ncc2cc(C)nc(NCC(C)(C)C)c2n1
inhibition (cell-free assay; TR-FRET; 1 µM): ≤ 15%

CN([C@@H]1CCc2c(CC(=O)O)c3ccccc3n2C1)S(=O)(=O)c1ccc(F)cc1
remaining binding (cell-free assay; competition with immobilised ligand; 1 µM): 100%

CCN(CC)CCNC(=O)c1c(C)[nH]c(/C=C2\C(=O)Nc3ccc(F)cc32)c1C
remaining signal (cell-free assay; 0.5 µM): 51.9%

O=C(NCc1ncc(C(F)(F)F)cc1Cl)c1ccc2c(c1)C1(CCS(=O)(=O)CC1)[C@H](C1CC1)N2S(=O)(=O)c1ccc(F)cc1
remaining binding (cell-free assay; competition with immobilised ligand; 1 µM): 66%

CC(C)(C)c1nc2c(s1)c1nc(N)ncc1c1ccc(NS(=O)(=O)c3c(F)cccc3F)c(F)c12
remaining activity (enzyme activity; inhibitor; radiometric; 1 µM): 83%
